Two molecules from ChEMBL document CHEMBL1126655, “Synthesis and antiviral activity of novel isonucleoside analogs” (J Med Chem, 1993) can be followed below.

The subject of data set [1] is Human betaherpesvirus 5. Briefly: Antiviral activity against Human cytomegalovirus (AD169 strain). It counts as functional. Conditions: read-out: ID50 (the source's name). The method in brief: (§1)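 WI-38 monolayers were infected, with virus adsorbed for 1–2 h. They were then overlaid with EMEM maintenance medium (1% carboxymethyl cellulose, 2.5% FBS) containing duplicate drug dilutions. Monolayers were stained after 4–6 days at 37 °C. ID50 was taken as the concentration giving 50% plaque reduction versus virus controls. Titrations were done in duplicate.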

For data set [2], the system named is Human alphaherpesvirus 1. Nature of the data set: Antiviral activity against Herpes simplex virus-1 (Schooler strain). It counts as functional. The note with it: read-out: ID50 (the source's name). Put shortly:
as §1

For data set [3], the system named is Human alphaherpesvirus 3. Nature of the data set: Antiviral activity against Varicella zoster virus (Ellen strain). It counts as functional. The note with it: read-out: ID50 (the source's name). The method in brief:
as §1

Data set [4] deals with Human alphaherpesvirus 1. Nature of the data set: Antiviral activity against Herpes simplex virus-1 (Schooler). The format is functional. The note with it: read-out: ID50 (the source's name). The method in brief:
as §1

In data set [5] the test system is Human alphaherpesvirus 2. Briefly: Antiviral activity against Herpes simplex virus-2 (thymidine kinase deficient strains isolated as BVaraU resistant mutants of HSV-1 (KOS)). The format is functional. The note with it: read-out: ID50 (the source's name).
The nature of data set [6]: Antiviral activity against Herpes simplex virus-1 (KOS strain). The format is functional. Conditions: Human alphaherpesvirus 1; read-out: ID50 (the source's name). The method in brief: as §1
Data set [7] concerns Human alphaherpesvirus 1. Briefly: Antiviral activity against Herpes simplex virus-1 (thymidine kinase deficient strains isolated as BVaraU resistant mutants of HSV-1 (KOS)). The format is functional. The note with it: read-out: ID50 (the source's name). Put shortly:
as §1

For data set [8], the system named is Mus musculus. Nature of the data set: Protective dose against Herpes simplex virus type type -1 infection in mice at 200 mg/kg. The format is functional. Conditions: read-out: PD50. Put shortly:
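Female Swiss-Webster mice (20–23 g), 10 per group, infected intraperitoneally with 10^3 PFU HSV-1 strain Schooler (Vero freeze-thaw extract) in 0.3% BSA-PBS. Subcutaneous dosing in PBS twice daily from 1 h postinfection for 5 days, 12.5–200 mg/kg/day. Survival scored over 21 days; PD50 from survival by probit analysis.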

Data set [9] relates to Mus musculus. Briefly: Protective dose against Herpes simplex virus type type -2 infection in mice at 200 mg/kg. The format is functional. The note with it: read-out: PD50. The method in brief:
(§2)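 Female Swiss-Webster mice (20–23 g), 10 per group, infected intraperitoneally with 10^6 PFU HSV-2 strain Curtis (Vero freeze-thaw extract) in 0.3% BSA-PBS. Drug given subcutaneously in PBS twice daily from 1 h postinfection for 5 days, doses 12.5–200 mg/kg/day. Survival followed 21 days; PD50 by probit analysis; mean day of death by Student's t-test versus placebo.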

The subject of data set [10] is WI-38. Briefly: Tested for growth inhibition againstWI-38 cells. The note with it: Homo sapiens, read-out: ID50 (the source's name). The format is functional. Put shortly:
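WI-38 cells seeded at 1.2 × 10^6 per well, incubated overnight at 37 °C, then refed with growth medium (EMEM, 10% FBS) holding serial drug dilutions or none, for 3 more days at 37 °C. Quadruplicate cultures per concentration trypsinized and counted daily for viable cells by trypan blue exclusion.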

Data set [11] relates to Vaccinia virus. Nature of the data set: Antiviral activity against vaccinia virus (CL strain). It counts as functional. The note with it: Orthopoxvirus vaccinia; read-out: ID50 (the source's name).
Data set [12] relates to Mus musculus. Briefly: Number of survivors against Herpes simplex virus type-1 infection in mice at 100 mg/kg/day out of total 10 tested. It counts as functional. The method in brief:
(§3)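 Female Swiss-Webster mice (20–23 g, 10 per group) were infected ip with 10^3 PFU HSV-1 Schooler in 0.3% BSA-PBS. Drug was given sc twice daily in PBS, starting 1 h postinfection, for 5 days. Survival was followed for 21 days. Mean day of death of dead animals was compared with placebo-treated infected controls by Student's t-test.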

Data set [13] has as its system Mus musculus. Briefly: Number of survivors against Herpes simplex virus type-1 infection in mice at 150 mg/kg/day out of total 10 tested. It counts as ADME, organism-based. Conditions: in vivo. The method in brief:
as §3

Data set [14] has as its system Mus musculus. Nature of the data set: Number of survivors against Herpes simplex virus type-1 infection in mice at 200 mg/kg/day out of total 10 tested. It counts as functional. The method in brief:
as §3

The test system of data set [15] is Mus musculus. Nature of the data set: Number of survivors against Herpes simplex virus type-1 infection in mice at 25 mg/kg/day out of total 10 tested. The format is functional. Put shortly:
as §3

In data set [16] the test system is Mus musculus. Briefly: Number of survivors against Herpes simplex virus type-2 infection in mice at 100 mg/kg/day out of total 10 tested. The format is functional. The method in brief:
(§4)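 Female Swiss-Webster mice (20–23 g, 10 per group) were infected ip with 10^6 PFU HSV-2 Curtis in 0.3% BSA-PBS. Dosing was sc twice daily in PBS from 1 h postinfection for 5 days. Survival was recorded over 21 days. Mean day of death was computed for dead mice and compared with placebo-treated infected controls by Student's t-test.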

In data set [17] the test system is Mus musculus. Briefly: Number of survivors against Herpes simplex virus type-2 infection in mice at 12.5 mg/kg/day out of total 10 tested. It counts as functional. Put shortly:
as §4

The subject of data set [18] is Mus musculus. Briefly: Number of survivors against Herpes simplex virus type-2 infection in mice at 200 mg/kg/day out of total 10 tested. The format is functional. Put shortly:
as §4

For data set [19], the system named is Mus musculus. Nature of the data set: Number of survivors against Herpes simplex virus type-2 infection in mice at 25 mg/kg/day out of total 10 tested. It counts as functional. Put shortly: as §2
Data set [20] concerns Mus musculus. Nature of the data set: Day of death in lethal test against herpes simplex virus type-1 at 100 mg/kg/day. Conditions: in vivo. It counts as ADME, organism-based. The method in brief: as §3
For data set [21], the system named is Mus musculus. Briefly: Day of death in lethal test against herpes simplex virus type-1 at 12.5 mg/kg/day. The format is ADME, organism-based. Conditions: in vivo. The method in brief: as §3
The test system of data set [22] is Mus musculus. Nature of the data set: Day of death in lethal test against herpes simplex virus type-1 at 150 mg/kg/day. The format is functional. Put shortly:
as §3

The test system of data set [23] is Mus musculus. Briefly: Day of death in lethal test against herpes simplex virus type-1 at 50 mg/kg/day. Conditions: in vivo. The format is ADME, organism-based. Put shortly:
as §3

Data set [24] relates to Mus musculus. Nature of the data set: Day of death in lethal test against herpes simplex virus type-2 at 100 mg/kg/day. Conditions: in vivo. The format is ADME, organism-based. The method in brief:
as §4

Data set [25] has as its system Mus musculus. Nature of the data set: Day of death in lethal test against herpes simplex virus type-2 at 12.5 mg/kg/day. It counts as ADME, organism-based. The note with it: in vivo. The method in brief:
as §4

In data set [26] the test system is Mus musculus. Briefly: Day of death in lethal test against herpes simplex virus type-2 at 25 mg/kg/day. It counts as ADME, organism-based. The note with it: in vivo. The method in brief: as §4
For data set [27], the system named is Mus musculus. Nature of the data set: Day of death in lethal test against herpes simplex virus type-2 at 50 mg/kg/day. The format is ADME, organism-based. Conditions: in vivo. The method in brief: as §4
Data set [28] has as its system Mus musculus. Nature of the data set: Day of death in lethal test against herpes simplex virus type-1 at 25 mg/kg/day. It counts as ADME, organism-based. The note with it: in vivo. The method in brief: as §3

`Nc1nc(=O)n([C@@H]2CO[C@H](CO)[C@H]2CO)cc1I`: the IC50 was more than 270 µM in data set [1], 140 µM in [2] and 14 µM in data set [3].

Turning to `Nc1nc(O)c2ncn([C@@H]3CO[C@H](CO)[C@H]3CO)c2n1`, the IC50 in data set [1] was more than 360 µM; in data set [4], 18 µM; in data set [5], 180 µM; in data set [6], 7 µM; in data set [7] it was 180 µM; in data set [10], more than 700 µM. For the same molecule, the IC50 was more than 360 µM in data set [11] and 40 µM in data set [3]. In addition, the results for the ED50 in data set [8] and in data set [9] were 84 mg/kg/day and 52 mg/kg/day, respectively. In addition, the No. of survivors in [12] stood at 6; in [13], 7; in [14], 9; in [15] it was 2; in data set [16], 6; in [17], 0. For the same molecule, the No. of survivors in data set [18] is 9; in [19], 6. In addition, the “Mean day of death” value in [20] was determined as 14.7; in [21], 9.6; in data set [22], 12.3; in [23], 10.1; in data set [24], 12.2; in data set [25], 10.3. The “Mean day of death” value in data set [26] came out at 12.5; in [27], 10.9; in data set [28], 9.1.
